Laboratory results taken from ChEMBL document CHEMBL1137671, “Synthesis of 1-(2,6-dichlorophenyl)-3-methylene-1,3-dihydro-indol-2-one derivatives and in vitro anticancer evaluation against SW620 colon cancer cell line” (Eur J Med Chem, 2009).
Values after ≈ are worked out from the molar mass of the structure shown.

system: SW-620; assay: Cytotoxicity against human SW620 cells after 3 days by MTT assay; assay type: functional; conditions: SW-620, 72 h, read-out: ED50 (the source's name)
Outline: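 SW620 human colon cancer cells seeded at 10,000 per well and exposed to 1-100 µM for 72 h in a CO₂ incubator, with untreated controls. Then 125 µg MTT per well for 3 h, followed by lysis in 10% SDS-0.01 N HCl. Absorbance was read at 540 nm. % cytotoxicity = (1 − (treated − blank)/control) × 100.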

Row | SMILES | EC50 [µg/mL]
1 | O=C1/C(=C\c2cccc3ccccc23)c2ccccc2N1c1c(Cl)cccc1Cl | > 100
2 | O=C1/C(=C/c2cc3ccccc3nc2Cl)c2ccccc2N1c1c(Cl)cccc1Cl | 25 (≈ 55.3 µM)
3 | O=C1/C(=C/c2ccc(Cl)cc2)c2ccccc2N1c1c(Cl)cccc1Cl | 100 (≈ 250 µM)
4 | O=C1/C(=C/c2ccc(Cl)cc2Cl)c2ccccc2N1c1c(Cl)cccc1Cl | 2 (≈ 4.6 µM)
5 | O=C1Cc2ccccc2N1c1c(Cl)cccc1Cl | > 100
6 | O=C1/C(=C/c2ccccc2[N+](=O)[O-])c2ccccc2N1c1c(Cl)cccc1Cl | 90 (≈ 219 µM)
7 | COc1ccc(/C=C2/C(=O)N(c3c(Cl)cccc3Cl)c3ccccc32)cc1 | > 100
8 | O=C1/C(=C/c2cccc(Oc3ccccc3)c2)c2ccccc2N1c1c(Cl)cccc1Cl | 50 (≈ 109 µM)
9 | COc1ccc(/C=C2/C(=O)N(c3c(Cl)cccc3Cl)c3ccccc32)cc1OC | 50 (≈ 117 µM)
10 | CN(C)c1ccc(/C=C2/C(=O)N(c3c(Cl)cccc3Cl)c3ccccc32)cc1 | > 100
11 | O=C1/C(=C/c2c(Cl)cccc2Cl)c2ccccc2N1c1c(Cl)cccc1Cl | > 100
12 | O=C1/C(=C/c2ccccc2)c2ccccc2N1c1c(Cl)cccc1Cl | 100 (≈ 273 µM)
13 | O=C1/C(=C/c2cccc(Cl)c2)c2ccccc2N1c1c(Cl)cccc1Cl | 50 (≈ 125 µM)
14 | Cc1ccc2cc(/C=C3/C(=O)N(c4c(Cl)cccc4Cl)c4ccccc43)c(Cl)nc2c1C | > 100
15 | O=C1/C(=C/c2ccco2)c2ccccc2N1c1c(Cl)cccc1Cl | > 100
16 | Cc1ccc2nc(Cl)c(/C=C3/C(=O)N(c4c(Cl)cccc4Cl)c4ccccc43)cc2c1 | 40 (≈ 85.9 µM)
17 | O=C1/C(=C/c2ccccc2Cl)c2ccccc2N1c1c(Cl)cccc1Cl | 15 (≈ 37.4 µM)
18 | O=C1/C(=C/c2ccc(O)cc2)c2ccccc2N1c1c(Cl)cccc1Cl | 50 (≈ 131 µM)
19 | O=C1/C(=C/c2ccc(F)cc2)c2ccccc2N1c1c(Cl)cccc1Cl | 5 (≈ 13 µM)

system: not listed separately; assay: Inhibition of FGFR autophosphorylation; conditions: not given

Row | IC50 [µM] | SMILES
20 | 10 | O=CN1CCN(c2ccc(/C=C3\C(=O)Nc4ccccc43)cc2)CC1
21 | 10 | Cc1c[nH]c(/C=C2\C(=O)Nc3ccccc32)c1CCC(=O)O
